Experiments:
[1] = Drug level in CD1 mouse brain at 5 mg/kg, iv after 4 hrs; assay type: ADME, organism-based; set-up: dose 5 mg/kg, route intravenous; conditions: read-out: Drug uptake
Procedure, shortened: (§1)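 CD-1 mice, three animals, dosed i.v. at 5 mg/kg and by oral gavage at 10 mg/kg. Plasma CL, Vd, t1/2, Cmax, Tmax, oral AUC and F% were derived. Brain concentrations and brain/plasma ratios at 1 and 4 h were taken from the i.v. dosing.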

[2] = Drug level in Sprague-Dawley rat brain at 10 mg/kg, po after 4 hrs; assay type: ADME, organism-based; set-up: dose 10 mg/kg, route oral; conditions: read-out: Drug uptake
[3] = molecular target: Melanocortin receptor 4 (Homo sapiens, UniProt P32245); test: Antagonist activity at human MC4R expressed in HEK293 cells assessed as inhibition of alpha-MSH-stimulated cAMP production; assay type: functional, cell-based
[4] = molecular target: Cytochrome P450 3A4 (Homo sapiens, UniProt P08684); test: Inhibition of CYP3A4; assay type: ADME
[5] = Ratio of drug level in brain to plasma in CD1 mouse at 5 mg/kg, iv after 4 hrs; assay type: ADME, organism-based; set-up: dose 5 mg/kg, route intravenous; conditions: brain and plasma, read-out: BPR
[6] = Cmax in dog at 10 mg/kg, po; assay type: ADME, organism-based, Canis lupus familiaris; set-up: dose 10 mg/kg, route oral; conditions: in vivo
[7] = AUC in monkey at 5 mg/kg, iv; assay type: ADME, organism-based, Macaca mulatta; set-up: dose 5 mg/kg, route intravenous; conditions: rhesus monkey, plasma
[8] = system: Mus musculus; test: Increase in lean body mass in Lewis lung carcinoma bearing C57BL/6J mouse at 3 mg/kg, ip bid after 4 days; assay type: functional; conditions: route intraperitoneal
Procedure, shortened: (§2)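 Male C57BL/6J mice inoculated with Lewis lung carcinoma cells. From day 11 after inoculation, mice were dosed i.p. twice daily at 3 or 9 mg/kg for 4 days and compared with vehicle-treated tumor-bearing controls. Food intake and body weight were recorded; lean body mass was measured by DEXA.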

[9] = molecular target: Growth hormone secretagogue receptor type 1 (Homo sapiens, UniProt Q92847); test: Binding affinity to GHSR
[10] = Tmax in CD1 mouse at 10 mg/kg, ip; assay type: ADME, organism-based; set-up: dose 10 mg/kg, route intraperitoneal; conditions: in vivo
[11] = AUC in dog at 10 mg/kg, po; assay type: ADME, organism-based, Canis lupus familiaris; set-up: dose 10 mg/kg, route oral; conditions: plasma
[12] = Bioavailability in monkey at 10 mg/kg, po; assay type: ADME, organism-based, Macaca mulatta; conditions: rhesus monkey, in vivo
[13] = AUC in monkey at 10 mg/kg, po; assay type: ADME, organism-based, Macaca mulatta; set-up: dose 10 mg/kg, route oral; conditions: rhesus monkey, plasma
[14] = Tmax in Sprague-Dawley rat at 5 mg/kg, iv and 10 mg/kg, po; assay type: ADME, organism-based; conditions: in vivo
Procedure, shortened: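 Sprague–Dawley rats, three animals per route; i.v. dose 5 mg/kg and oral 10 mg/kg. Brain concentrations and brain/plasma ratios taken from the oral dosing at 1 and 4 h post-dose.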

[15] = molecular target: Cytochrome P450 2C9 (Homo sapiens, UniProt P11712); test: Inhibition of CYP2C9; assay type: ADME
[16] = Half life in dog at 5 mg/kg, iv; assay type: ADME, organism-based, Canis lupus familiaris; set-up: dose 5 mg/kg, route intravenous; conditions: in vivo
[17] = Half life in Sprague-Dawley rat at 5 mg/kg, iv and 10 mg/kg, po; assay type: ADME, organism-based; conditions: in vivo
[18] = AUC in CD1 mouse at 10 mg/kg, po; assay type: ADME, organism-based; set-up: dose 10 mg/kg, route oral; conditions: plasma; procedure, shortened: as §1
[19] = system: Mus musculus; test: Increase in lean body mass in Lewis lung carcinoma bearing C57BL/6J mouse at 9 mg/kg, ip bid after 4 days; assay type: functional; conditions: route intraperitoneal; procedure, shortened: as §2
[20] = Tmax in dog at 10 mg/kg, po; assay type: ADME, organism-based, Canis lupus familiaris; set-up: dose 10 mg/kg, route oral; conditions: in vivo
[21] = Clearance in CD1 mouse at 5 mg/kg, iv; assay type: ADME, organism-based; set-up: dose 5 mg/kg, route intravenous; conditions: in vivo; procedure, shortened: as §1
[22] = Bioavailability in CD1 mouse at 10 mg/kg, po; assay type: ADME, organism-based; conditions: in vivo; procedure, shortened: as §1

Chain of Cytochrome P450 3A4 (P08684 whole entry): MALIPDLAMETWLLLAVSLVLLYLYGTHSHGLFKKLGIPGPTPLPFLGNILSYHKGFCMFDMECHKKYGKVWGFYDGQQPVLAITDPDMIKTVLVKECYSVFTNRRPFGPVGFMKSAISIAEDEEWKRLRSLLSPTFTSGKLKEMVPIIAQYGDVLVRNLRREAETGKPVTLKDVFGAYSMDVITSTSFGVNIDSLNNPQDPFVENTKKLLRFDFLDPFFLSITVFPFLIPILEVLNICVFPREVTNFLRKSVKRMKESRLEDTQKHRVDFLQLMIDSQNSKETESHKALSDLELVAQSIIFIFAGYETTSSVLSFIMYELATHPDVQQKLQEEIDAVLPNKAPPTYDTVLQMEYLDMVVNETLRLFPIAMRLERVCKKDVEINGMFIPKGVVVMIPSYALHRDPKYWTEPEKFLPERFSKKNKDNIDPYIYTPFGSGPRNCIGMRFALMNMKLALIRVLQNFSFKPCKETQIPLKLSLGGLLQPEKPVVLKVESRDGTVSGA
Chain of Growth hormone secretagogue receptor type 1 (Q92847 whole entry): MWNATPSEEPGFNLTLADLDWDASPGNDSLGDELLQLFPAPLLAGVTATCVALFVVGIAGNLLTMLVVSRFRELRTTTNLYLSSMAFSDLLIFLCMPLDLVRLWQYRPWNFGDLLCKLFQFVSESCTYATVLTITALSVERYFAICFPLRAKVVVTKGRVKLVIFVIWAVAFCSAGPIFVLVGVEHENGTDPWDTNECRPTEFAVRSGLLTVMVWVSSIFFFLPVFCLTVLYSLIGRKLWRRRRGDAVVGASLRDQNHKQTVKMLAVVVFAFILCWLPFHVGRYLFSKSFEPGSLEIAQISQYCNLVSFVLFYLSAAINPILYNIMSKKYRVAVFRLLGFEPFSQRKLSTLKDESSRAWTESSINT
Chain of Melanocortin receptor 4 (P32245 whole entry): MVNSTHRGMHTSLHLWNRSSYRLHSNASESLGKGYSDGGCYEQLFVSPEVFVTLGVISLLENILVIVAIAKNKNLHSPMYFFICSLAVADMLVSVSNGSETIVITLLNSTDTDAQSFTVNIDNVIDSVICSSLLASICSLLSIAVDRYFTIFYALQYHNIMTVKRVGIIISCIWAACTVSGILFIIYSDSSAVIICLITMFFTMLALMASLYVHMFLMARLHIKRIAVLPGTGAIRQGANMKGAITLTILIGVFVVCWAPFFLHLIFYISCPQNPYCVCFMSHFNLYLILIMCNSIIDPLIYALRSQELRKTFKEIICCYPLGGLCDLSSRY
Chain of Cytochrome P450 2C9 (P11712 whole entry): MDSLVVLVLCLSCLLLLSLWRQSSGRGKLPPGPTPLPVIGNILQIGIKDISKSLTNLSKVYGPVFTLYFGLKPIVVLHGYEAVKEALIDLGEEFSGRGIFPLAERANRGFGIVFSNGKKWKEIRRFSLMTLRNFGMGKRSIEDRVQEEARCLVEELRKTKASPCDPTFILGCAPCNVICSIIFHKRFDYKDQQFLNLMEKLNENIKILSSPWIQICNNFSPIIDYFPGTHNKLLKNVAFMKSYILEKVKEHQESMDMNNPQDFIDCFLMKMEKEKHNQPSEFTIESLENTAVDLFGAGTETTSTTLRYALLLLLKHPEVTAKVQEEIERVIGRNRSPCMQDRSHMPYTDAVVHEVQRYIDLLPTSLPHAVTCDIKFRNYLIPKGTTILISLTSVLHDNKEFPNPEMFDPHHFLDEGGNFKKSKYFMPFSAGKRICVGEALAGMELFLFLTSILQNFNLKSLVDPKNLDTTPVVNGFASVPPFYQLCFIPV

- concentration at 4 h [1]: 177 ng/g
- concentration at 4 h [2]: 27 ng/g
- IC50 [3]: 0.93 µM
- IC50 [4]: > 10 µM
- Kp at 4 h [5]: 2.2
- Cmax [6]: 0.142 µg/mL
- AUC [7]: 3.7 µg·h/mL
- Ki [9]: 0.46 µM
- Tmax [10]: 0.3 h
- AUC [11]: 1.48 µg·h/mL
- bioavailability [12]: 13.1%
- AUC [13]: 1.07 µg·h/mL
- Tmax [14]: 6 h
- IC50 [15]: > 10 µM
- half-life [16]: 4.7 h
- half-life [17]: 2.2 h
- AUC [18]: 1.16 µg·h/mL
- Tmax [20]: 1 h
- clearance [21]: 2.16 L/h/kg
- bioavailability [22]: 23%
Compound: CC(C)C[C@H](NC(=O)CCN(C)C)c1cc(Cl)ccc1N1CCN(C(=O)[C@H](C)Cc2ccc(Cl)cc2)CC1
- Activity [8]: 7%
- Activity [19]: 15%

— ChEMBL document CHEMBL1138325, “Design, synthesis, in vitro, and in vivo characterization of phenylpiperazines and pyridinylpiperazines as potent and selective antagonists of the melanocortin-4 receptor” (J Med Chem, 2007)
